Measured values reported in ChEMBL document CHEMBL1158806, “Cytotoxic activity of some natural and synthetic guaianolides” (J Nat Prod, 2005).

Legend:
Format in all cases: functional, cell-based
[1] = tested on: HCT-8; test: Cytotoxicity against human HCT8 cells after 3 days by SRB assay; details: HCT-8, 72 h
Summary of the method: (§1)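 Cells kept in RPMI-1640 with 25 mM HEPES, 0.25% sodium bicarbonate, 10% FBS and 100 µg/mL kanamycin. Freshly trypsinized cells seeded at 1500-7500 per well, with compound added from DMSO-diluted stock. After 3 days, attached cells fixed with cold 50% TCA and stained with 0.4% SRB. Bound dye solubilized and absorbance read at 562 nm. IC50 is 50% growth reduction, mean of three determinations.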

[2] = tested on: 1A9; test: Cytotoxicity against human 1A9 cells after 3 days by SRB assay; details: 1A9, 72 h; summary of the method: as §1
[3] = tested on: SK-MEL-2; test: Cytotoxicity against human SK-MEL-2 cells after 3 days by SRB assay; details: SK-MEL-2, 72 h; summary of the method: as §1
[4] = tested on: KB; test: Cytotoxicity against human KB cells after 3 days by SRB assay; details: 72 h; summary of the method: as §1
[5] = tested on: A549; test: Cytotoxicity against human A549 cells after 3 days by SRB assay; details: A549, 72 h; summary of the method: as §1
[6] = Cytotoxicity against human KBVIN cells after 3 days by SRB assay; details: 72 h; summary of the method: as §1
[7] = tested on: MCF7; test: Cytotoxicity against human MCF7 cells after 3 days by SRB assay; details: MCF7, 72 h; summary of the method: as §1

| Structure (SMILES) | IC50 [1] [nM] | IC50 [2] [nM] | IC50 [3] [µM] | IC50 [4] [nM] | IC50 [5] [µM] | IC50 [6] [nM] | IC50 [7] [µM] |
| --- | --- | --- | --- | --- | --- | --- | --- |
| C=C1C(=O)O[C@H]2[C@H]1[C@@H](OC(=O)[C@@]1(C)CO1)CC(=C)[C@@H]1C[C@H](OC(=O)[C@H](O)[C@@H](NC(=O)c3ccccc3)c3ccccc3)[C@@]3(CO3)[C@H]21 | 500 | 200 | 1 | 300 | 0.8 | 7500 | – |
| C=C1C(=O)O[C@H]2[C@H]1[C@@H](OC(=O)[C@](C)(O)CBr)CC(=C)[C@@H]1C[C@H](O)[C@](O)(CBr)[C@H]21 | – | 400 | – | 1100 | 4.2 | 1300 | – |
| C=C1C(=O)O[C@H]2[C@H]1[C@@H](OC(=O)[C@](C)(O)CI)CC(=C)[C@@H]1C[C@H](O)[C@]3(CO3)[C@H]21 | – | 800 | – | 2000 | 7.3 | 1800 | – |
| C=C1C(=O)O[C@H]2[C@H]1[C@@H](OC(=O)[C@@]1(C)CO1)CC(=C)[C@@H]1C[C@H](OC(=O)[C@@H]3OC(c4ccccc4)=N[C@H]3c3ccccc3)[C@@]3(CO3)[C@H]21 | 500 | 800 | 1.5 | 2600 | 3.4 | 2600 | – |
| C=C1C(=O)O[C@H]2[C@H]1[C@@H](OC(=O)[C@](C)(O)CBr)CC(=C)[C@@H]1C[C@H](O)[C@]3(CO3)[C@H]21 | 1300 | 1100 | 3.6 | 1100 | 4.3 | 6300 | – |
| C=C1C(=O)O[C@H]2[C@H]1[C@@H](OC(=O)[C@](C)(O)CI)CC(=C)[C@@H]1C[C@H](O)[C@](O)(CI)[C@H]21 | 1300 | 1300 | 2.6 | 1000 | 3.6 | 5500 | – |
| C=C1C(=O)O[C@H]2[C@H]1[C@@H](OC(=O)[C@@]1(C)CO1)CC(=C)[C@@H]1C[C@H](O)[C@](O)(CI)[C@H]21 | 4500 | 5600 | 9.4 | 4100 | 13.7 | 18600 | – |
| C=C(C)C(=O)O[C@H]1CC(=C)[C@@H]2C[C@H](O)C(=C)[C@@H]2[C@H]2OC(=O)C(=C)[C@@H]21 [AGUERIN B] | – | – | – | – | 26.4 | – | 3.3 |
| C=C1C(=O)O[C@H]2[C@H]1[C@@H](OC(=O)[C@](C)(O)CO)CC(=C)[C@@H]1C[C@H](O)[C@]3(CO3)[C@H]21 [BABYLIN A] | – | – | – | – | > 26.3 | – | > 26.3 |
| C=C1C(=O)O[C@H]2[C@H]1[C@@H](OC(=O)[C@@]1(C)CO1)CC(=C)[C@@H]1C[C@H](O)[C@](O)(CO)[C@H]21 [BABYLIN B] | – | – | – | – | > 26.3 | – | > 26.3 |
| C=C1C(=O)O[C@H]2[C@H]1[C@@H](OC(=O)[C@@](C)(O)CO)CC(=C)[C@@H]1C[C@H](O)[C@@](O)(CCl)[C@H]21 [CEBELLIN J] | – | – | – | – | > 24 | – | > 24 |
| C=C1C(=O)O[C@H]2[C@H]1[C@@H](OC(=O)[C@](C)(O)CCl)CC(=C)[C@@H]1C[C@H](O)[C@](O)(CCl)[C@H]21 [CENTAUREPENSIN] | – | 700 | – | 4100 | 10.3 | 2800 | – |
| C=C1C(=O)O[C@H]2[C@H]1[C@@H](OC(=O)[C@](C)(O)CCl)CC(=C)[C@@H]1C[C@H](O)[C@]3(CO3)[C@H]21 [CHLOROHYSSOPIFOLIN C] | 1600 | 800 | – | 2000 | 9.3 | 1500 | 1.5 |
| C=C(CO)C(=O)O[C@H]1CC(=C)[C@@H]2C[C@H](O)C(=C)[C@@H]2[C@H]2OC(=O)C(=C)[C@@H]21 [CYNAROPICRIN] | – | – | 5.8 | 15900 | 16.5 | – | 3.2 |
| C=C(CO)C(=O)O[C@H]1CC(=C)[C@@H]2C[C@H](O)[C@]3(CO3)[C@@H]2[C@H]2OC(=O)C(=C)[C@@H]21 [JANERIN] | 5500 | 5000 | 8 | 3000 | 19.9 | 25900 | – |
| CO[C@@]12[C@H](COC(N)=O)C3=C(C(=O)C(C)=C(N)C3=O)N1C[C@@H]1N[C@@H]12 [MITOMYCIN] | 600 | – | – | 600 | 0.3 | – | 1.5 |
| CC(=O)O[C@H]1C(=O)[C@@]2(C)[C@H]([C@H](OC(=O)c3ccccc3)[C@]3(O)C[C@H](OC(=O)[C@H](O)[C@@H](NC(=O)c4ccccc4)c4ccccc4)C(C)=C1C3(C)C)[C@]1(OC(C)=O)CO[C@@H]1C[C@@H]2O [PACLITAXEL] | 13 | 2 | – | 1 | – | – | – |
| C=C1C(=O)O[C@H]2[C@H]1[C@@H](OC(=O)[C@]1(C)CO1)CC(=C)[C@@H]1C[C@H](O)[C@]3(CO3)[C@H]21 [REPIN] | 800 | 300 | 2.5 | 1400 | 2.5 | 800 | 1.1 |
